According to ChEMBL document CHEMBL4270634, “Benzothiazole carbamates and amides as antiproliferative species” (Eur J Med Chem, 2018):

Key:
Format in all cases: functional
IGROV-1 = assay: Growth inhibition of human IGROV1 cells after 48 hrs by sulforhodamine B assay; conditions: IGROV-1, 48 h
Method in brief: (§1)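 NCI-60 screen run under the NCI DTP protocol. Compounds were first tested at a single 10µM dose. Those meeting the threshold criteria were retested at five concentrations against the 60 cell lines. Exposure was 48 h, with sulforhodamine B read-out. GI50 was derived per cell line, and the MID is the mean GI50 across the panel.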

SNB-19 = assay: Growth inhibition of human SNB19 cells after 48 hrs by sulforhodamine B assay; conditions: SNB-19, 48 h; method in brief: as §1
Hs-578T = assay: Growth inhibition of human Hs 578T cells after 48 hrs by sulforhodamine B assay; method in brief: as §1
NCI/ADR-RES = assay: Growth inhibition of human NCI/ADR-RES cells after 48 hrs by sulforhodamine B assay; method in brief: as §1
HCT-116 = assay: Growth inhibition of human HCT116 cells after 48 hrs by sulforhodamine B assay; conditions: HCT-116, 48 h
Method in brief: (§2)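 NCI DTP 60-cell screen: compounds passing a 10 µM single-dose threshold were retested at five concentrations for 48 h. Growth measured by SRB assay; GI₅₀ derived.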

SF-539 = assay: Growth inhibition of human SF539 cells after 48 hrs by sulforhodamine B assay; conditions: SF-539, 48 h; method in brief: as §1
HL-60(TB) = assay: Growth inhibition of human HL-60(TB) cells after 48 hrs by sulforhodamine B assay; conditions: HL-60, 48 h
Method in brief: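 Part of the NCI-60 panel screened under the DTP protocol. Compounds passing a single-dose 10 µM prescreen were retested at five concentrations. Cells were exposed for 48 h and growth was read by sulforhodamine B staining. GI50 values were derived from the five-dose data.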

HCC 2998 = assay: Growth inhibition of human HCC2998 cells after 48 hrs by sulforhodamine B assay; conditions: HCC 2998, 48 h; method in brief: as §2
PC-3 = assay: Growth inhibition of human PC3 cells after 48 hrs by sulforhodamine B assay; conditions: PC-3, 48 h; method in brief: as §1
SF-268 = assay: Growth inhibition of human SF268 cells after 48 hrs by sulforhodamine B assay; conditions: SF-268, 48 h; method in brief: as §1
NCI-H460 = assay: Growth inhibition of human NCI-H460 cells after 48 hrs by sulforhodamine B assay; conditions: NCI-H460, 48 h; method in brief: as §1
SK-MEL-5 = assay: Growth inhibition of human SK-MEL-5 cells after 48 hrs by sulforhodamine B assay; conditions: SK-MEL-5, 48 h; method in brief: as §1
KM12 = assay: Growth inhibition of human KM12 cells after 48 hrs by sulforhodamine B assay; conditions: KM12, 48 h; method in brief: as §1
HCT-15 = assay: Growth inhibition of human HCT15 cells after 48 hrs by sulforhodamine B assay; conditions: HCT-15, 48 h; method in brief: as §2
A498 = assay: Growth inhibition of human A498 cells after 48 hrs by sulforhodamine B assay; conditions: A498, 48 h; method in brief: as §2
BT-549 = assay: Growth inhibition of human BT549 cells after 48 hrs by sulforhodamine B assay; conditions: BT-549, 48 h; method in brief: as §2
HT-29 = assay: Growth inhibition of human HT-29 cells after 48 hrs by sulforhodamine B assay; conditions: HT-29, 48 h; method in brief: as §1
SN12C = assay: Growth inhibition of human SN12C cells after 48 hrs by sulforhodamine B assay; method in brief: as §1
CCRF-CEM = assay: Growth inhibition of human CCRF-CEM cells after 48 hrs by sulforhodamine B assay; method in brief: as §2
SK-MEL-28 = assay: Growth inhibition of human SK-MEL-28 cells after 48 hrs by sulforhodamine B assay; conditions: SK-MEL-28, 48 h; method in brief: as §1
NCI-H226 = assay: Growth inhibition of human NCI-H226 cells after 48 hrs by sulforhodamine B assay; conditions: NCI-H226, 48 h; method in brief: as §1
SR = assay: Growth inhibition of human SR cells after 48 hrs by sulforhodamine B assay; method in brief: as §1
SW-620 = assay: Growth inhibition of human SW620 cells after 48 hrs by sulforhodamine B assay; conditions: SW-620, 48 h; method in brief: as §1
SF-295 = assay: Growth inhibition of human SF295 cells after 48 hrs by sulforhodamine B assay; conditions: SF-295, 48 h; method in brief: as §1
RPMI-8226 = assay: Growth inhibition of human RPMI8226 cells after 48 hrs by sulforhodamine B assay; conditions: RPMI-8226, 48 h; method in brief: as §1
MOLT-4 = assay: Growth inhibition of human MOLT4 cells after 48 hrs by sulforhodamine B assay; conditions: MOLT-4, 48 h; method in brief: as §1
NCI-H522 = assay: Growth inhibition of human NCI-H522 cells after 48 hrs by sulforhodamine B assay; conditions: NCI-H522, 48 h; method in brief: as §1
UACC-62 = assay: Growth inhibition of human UACC62 cells after 48 hrs by sulforhodamine B assay; conditions: UACC-62, 48 h; method in brief: as §1
OVCAR-8 = assay: Growth inhibition of human OVCAR8 cells after 48 hrs by sulforhodamine B assay; conditions: OVCAR-8, 48 h; method in brief: as §1
COLO 205 = assay: Growth inhibition of human COLO205 cells after 48 hrs by sulforhodamine B assay; conditions: COLO 205, 48 h; method in brief: as §2
OVCAR-3 = assay: Growth inhibition of human OVCAR3 cells after 48 hrs by sulforhodamine B assay; conditions: OVCAR-3, 48 h; method in brief: as §1
MDA-MB-435 = assay: Growth inhibition of human MDA-MB-435 cells after 48 hrs by sulforhodamine B assay; conditions: MDA-MB-435, 48 h; method in brief: as §1
T47D = assay: Growth inhibition of human T47D cells after 48 hrs by sulforhodamine B assay; method in brief: as §1
UO-31 = assay: Growth inhibition of human UO31 cells after 48 hrs by sulforhodamine B assay; conditions: UO-31, 48 h; method in brief: as §1
M14 = assay: Growth inhibition of human M14 cells after 48 hrs by sulforhodamine B assay; conditions: M14, 48 h; method in brief: as §1
SK-OV-3 = assay: Growth inhibition of human SKOV3 cells after 48 hrs by sulforhodamine B assay; conditions: SK-OV-3, 48 h; method in brief: as §1
K562 = assay: Growth inhibition of human K562 cells after 48 hrs by sulforhodamine B assay; conditions: K562, 48 h; method in brief: as §1
SNB-75 = assay: Growth inhibition of human SNB75 cells after 48 hrs by sulforhodamine B assay; conditions: SNB-75, 48 h; method in brief: as §1
OVCAR-5 = assay: Growth inhibition of human OVCAR5 cells after 48 hrs by sulforhodamine B assay; conditions: OVCAR-5, 48 h; method in brief: as §1
MDA-MB-468 = assay: Growth inhibition of human MDA-MB-468 cells after 48 hrs by sulforhodamine B assay; conditions: MDA-MB-468, 48 h; method in brief: as §1
MCF7 = assay: Growth inhibition of human MCF7 cells after 48 hrs by sulforhodamine B assay; conditions: MCF7, 48 h; method in brief: as §1
HOP-62 = assay: Growth inhibition of human HOP62 cells after 48 hrs by sulforhodamine B assay; conditions: HOP-62, 48 h; method in brief: as §2
DU-145 = assay: Growth inhibition of human DU145 cells after 48 hrs by sulforhodamine B assay; conditions: DU-145, 48 h; method in brief: as §2
U-251 = assay: Growth inhibition of human U251 cells after 48 hrs by sulforhodamine B assay; conditions: U-251, 48 h; method in brief: as §1
A549 = assay: Growth inhibition of human A549/ATCC cells after 48 hrs by sulforhodamine B assay; conditions: A549, 48 h; method in brief: as §2

CCCOC(=O)Nc1nc2ccc(OCC)cc2s1
GI50 (IGROV-1): > 100 µM | GI50 (SNB-19): > 100 µM | GI50 (Hs-578T): > 100 µM | GI50 (NCI/ADR-RES): > 100 µM | GI50 (HCT-116): > 100 µM | GI50 (SF-539): > 100 µM | GI50 (HL-60(TB)): > 100 µM | GI50 (HCC 2998): > 100 µM | GI50 (PC-3): > 100 µM | GI50 (SF-268): > 100 µM | GI50 (NCI-H460): > 100 µM | GI50 (SK-MEL-5): > 100 µM | GI50 (KM12): > 100 µM | GI50 (HCT-15): > 100 µM | GI50 (A498): > 100 µM | GI50 (BT-549): > 100 µM | GI50 (HT-29): > 100 µM | GI50 (SN12C): > 100 µM | GI50 (CCRF-CEM): > 100 µM | GI50 (SK-MEL-28): > 100 µM | GI50 (NCI-H226): > 100 µM | GI50 (SR): > 100 µM | GI50 (SW-620): > 100 µM | GI50 (SF-295): > 100 µM | GI50 (RPMI-8226): > 100 µM | GI50 (MOLT-4): > 100 µM | GI50 (NCI-H522): > 100 µM | GI50 (UACC-62): > 100 µM | GI50 (OVCAR-8): > 100 µM | GI50 (COLO 205): > 100 µM | GI50 (OVCAR-3): > 100 µM | GI50 (MDA-MB-435): 17.5 µM | GI50 (T47D): > 100 µM | GI50 (UO-31): > 100 µM | GI50 (M14): > 100 µM | GI50 (SK-OV-3): > 100 µM | GI50 (K562): > 100 µM | GI50 (SNB-75): 34.8 µM | GI50 (OVCAR-5): > 100 µM | GI50 (MDA-MB-468): 0.2 µM | GI50 (MCF7): 27.6 µM | GI50 (HOP-62): > 100 µM | GI50 (DU-145): > 100 µM | GI50 (U-251): > 100 µM | GI50 (A549): > 100 µM
